Activity calls are given as the source filed them. The calls are words filed in the database; no cut-off is given here.
Key:
[1] = target: Telomerase reverse transcriptase (Homo sapiens) (UniProt O14746); assay: Activation of human telomerase activity expressed in HEK293T cells at 60 uM incubated for 30 mins by modified TRAP assay; format: cell-based; conditions: HEK-293T
Outline: (§1)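 Telomerase came from crude lysate of HEK293T cells transfected with hTERT and hTR plasmids. MTS primer and compound were incubated in telomerase reaction buffer at 30 °C for 30 min, then removed by two phenol–chloroform extractions. Products were ethanol-precipitated, PCR-amplified with FAM-tagged primer, run on 8% non-denaturing acrylamide and phosphorimaged. Accumulated product intensity was averaged over three independent experiments.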

[2] = target: Telomerase reverse transcriptase (Homo sapiens) (UniProt O14746); assay: Activation of human telomerase activity expressed in HEK293T cells incubated for 30 mins by modified TRAP assay; format: cell-based; conditions: HEK-293T; outline: as §1
[3] = target: Telomerase reverse transcriptase (Homo sapiens) (UniProt O14746); assay: Activation of human telomerase activity expressed in HEK293T cells at 20 to 60 uM incubated for 30 mins by modified TRAP assay; format: cell-based; conditions: HEK-293T; outline: as §1
[4] = target: Telomerase reverse transcriptase (Homo sapiens) (UniProt O14746); assay: Activation of human telomerase activity expressed in HEK293T cells assessed as increase in telomer products intensity incubated for 30 mins by modified TRAP assay; format: cell-based; conditions: HEK-293T; outline: as §1
[5] = target: Telomerase reverse transcriptase (Homo sapiens) (UniProt O14746); assay: Activation of human telomerase activity expressed in HEK293T cells at 60 uM incubated for 30 mins by modified TRAP assay and phosphorimage analysis; format: cell-based; conditions: HEK-293T; outline: as §1
[6] = target: Telomerase reverse transcriptase (Homo sapiens) (UniProt O14746); assay: Activation of human telomerase activity expressed in HEK293T cells assessed as increase in telomer products length incubated for 30 mins by modified TRAP assay; format: cell-based; conditions: HEK-293T; outline: as §1
[7] = target: Telomerase reverse transcriptase (Homo sapiens) (UniProt O14746); assay: Activation of human telomerase activity expressed in HEK293T cells incubated for 30 mins by modified TRAP assay and phosphorimage analysis; format: cell-based; conditions: HEK-293T; outline: as §1
[8] = target: Telomerase reverse transcriptase (Homo sapiens) (UniProt O14746); assay: Activation of human telomerase activity expressed in HEK293T cells assessed as increase in telomer products intensity at 40 uM by modified TRAP assay and phosphorimage analysis; format: cell-based; conditions: HEK-293T, TDE = time-dependent effect
Outline: (§2)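 This was a time course at 40 µM compound, with the compound-free set run in parallel. The telomerase source was lysate of HEK293T cells transfected with hTERT/hTR. Reactions ran at 30 °C, and 100 µl was withdrawn at set times and heat-stopped at 95 °C for 10 min. Products were purified, PCR-amplified with FAM primer, and separated on 8% non-denaturing gel with phosphorimaging. Intensities came from three independent experiments.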

[9] = target: Telomerase reverse transcriptase (Homo sapiens) (UniProt O14746); assay: Activation of human telomerase activity expressed in HEK293T cells assessed as increase in telomer products length at 40 uM by modified TRAP assay and phosphorimage analysis; format: cell-based; conditions: HEK-293T, TDE = time-dependent effect; outline: as §2
Thermus aquaticus = assay: Inhibition of Thermus aquaticus DNA polymerase at 5 uM

Sequence of Telomerase reverse transcriptase (Homo sapiens) (O14746 whole entry): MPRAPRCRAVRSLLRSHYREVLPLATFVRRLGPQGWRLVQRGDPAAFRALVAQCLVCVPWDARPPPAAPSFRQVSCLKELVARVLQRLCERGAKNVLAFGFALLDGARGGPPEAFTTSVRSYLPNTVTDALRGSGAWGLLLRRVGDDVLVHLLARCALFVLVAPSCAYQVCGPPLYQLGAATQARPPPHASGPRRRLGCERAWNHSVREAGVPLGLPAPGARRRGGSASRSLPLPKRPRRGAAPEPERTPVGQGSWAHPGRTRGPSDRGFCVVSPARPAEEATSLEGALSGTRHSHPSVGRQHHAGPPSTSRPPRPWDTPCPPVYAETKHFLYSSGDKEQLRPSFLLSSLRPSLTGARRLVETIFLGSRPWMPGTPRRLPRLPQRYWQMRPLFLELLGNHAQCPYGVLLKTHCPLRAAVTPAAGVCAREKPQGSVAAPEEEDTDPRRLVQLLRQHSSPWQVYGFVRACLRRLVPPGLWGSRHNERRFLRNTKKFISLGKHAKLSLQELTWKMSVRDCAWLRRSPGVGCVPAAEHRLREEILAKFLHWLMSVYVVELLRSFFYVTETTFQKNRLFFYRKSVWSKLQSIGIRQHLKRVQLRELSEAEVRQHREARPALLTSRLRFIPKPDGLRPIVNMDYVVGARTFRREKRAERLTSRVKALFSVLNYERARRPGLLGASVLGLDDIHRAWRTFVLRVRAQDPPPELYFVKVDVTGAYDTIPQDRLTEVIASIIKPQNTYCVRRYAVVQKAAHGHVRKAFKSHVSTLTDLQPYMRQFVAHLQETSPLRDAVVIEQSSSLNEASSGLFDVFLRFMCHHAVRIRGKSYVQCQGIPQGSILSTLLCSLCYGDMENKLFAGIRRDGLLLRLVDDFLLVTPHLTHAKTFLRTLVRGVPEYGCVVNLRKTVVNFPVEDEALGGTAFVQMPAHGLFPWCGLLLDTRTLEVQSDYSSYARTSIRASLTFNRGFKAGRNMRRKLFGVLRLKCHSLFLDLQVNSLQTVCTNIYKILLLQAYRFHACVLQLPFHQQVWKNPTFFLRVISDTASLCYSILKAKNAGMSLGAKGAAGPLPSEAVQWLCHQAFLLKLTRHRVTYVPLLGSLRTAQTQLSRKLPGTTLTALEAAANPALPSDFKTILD

| Compound | fold change (FC) [1] | Activity [2] | also measured |
| --- | --- | --- | --- |
| COc1cc(/C=C/C(=O)CC(=O)/C=C/c2ccc(OCCCCC[n+]3ccccc3)c(OC)c2)ccc1O | 3 | – | – |
| COc1cc(CCC(=O)CC(=O)CCc2ccc(O)c(OC)c2)ccc1O | – | inactive | – |
| COc1cc(CC/C=C/C(=O)CCc2ccc(OCCCCC[n+]3ccccc3)c(OC)c2)ccc1OCCCCC[n+]1ccccc1 | – | – | Activity [3]: inactive |
| COc1cc(/C=C/C(=O)CC(=O)/C=C/c2ccc(OCCCCC[n+]3ccccc3)c(OC)c2)ccc1OCCCCC[n+]1ccccc1 | 5 | Dose-dependent effect | Activity [4]: Dose-dependent effect; fold change (FC) [5]: < 5; Activity [6]: Dose-dependent effect; Activity [7]: Dose-dependent effect; Activity [8]: tde; Activity [9]: tde; inhibition (Thermus aquaticus): Active |
| COc1cc(/C=C/C(=O)CC(=O)/C=C/c2ccc(OCCCCC[n+]3ccccc3)cc2)ccc1O | 3 | – | – |
| COc1cc(/C=C/c2cc(/C=C/c3ccc(OCCCCC[n+]4ccccc4)c(OC)c3)on2)ccc1OCCCCC[n+]1ccccc1 | 3 | – | – |
| COc1cc(/C=C/C(=O)CC(=O)/C=C/c2ccc(O)cc2)ccc1OCCCCC[n+]1ccccc1 | 3 | – | – |
| COc1cc(CCC(O)CC(O)CCc2ccc(O)c(OC)c2)ccc1O (stereo not given) | – | inactive | – |
| COc1cc(/C=C/C(=O)CC(=O)/C=C/c2ccc(OCCO)c(OC)c2)ccc1OCCO | – | inactive | – |
| COc1cc(/C=C/C(O)=C/C(=O)/C=C/c2ccc(O)cc2)ccc1O | – | inactive | – |
| O=C(/C=C/c1ccc(O)cc1)CC(=O)/C=C/c1ccc(O)cc1 | – | inactive | – |
| COc1cc(/C=C/C(=O)CC(=O)/C=C/c2ccc(O)c(OC)c2)ccc1O | – | inactive | – |
